According to ChEMBL document CHEMBL1629581, “Diverse cytomegalovirus UL27 mutations adapt to loss of viral UL97 kinase activity under maribavir” (Antimicrob Agents Chemother, 2009):
Active and inactive are the calls of the source. The rule behind the calls is not given here.

Legend:
[1] = test system: Human betaherpesvirus 5; assay: Antiviral activity against Human cytomegalovirus T2867 expressing UL27 kinase with A269T mutant gene by SEAP yield reduction assay; assay type: functional, organism-based; details: Human betaherpesvirus 5, T2867
In short: (§1)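 Cell-free virus was put on 6-day-old human embryonic lung fibroblast monolayers at MOI 0.01 to 0.02 and cultured 6 days across a maribavir range (six wells per assay). Supernatant SEAP was read by chemiluminescent substrate, and EC50 was derived by curve fitting. Values are the mean and standard error of at least 12 replicates over at least four dates. T2211 was run alongside on every date.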

[2] = test system: Human betaherpesvirus 5; assay: Antiviral activity against Human cytomegalovirus clinical T2294 harboring UL97 T409 mutant gene with UL27 E22stop mutant gene by SEAP yield reduction assay relative to wild type; assay type: functional
[3] = test system: Human betaherpesvirus 5; assay: Antiviral activity against 0.01 to 0.02 MOI of Human cytomegalovirus T2867 expressing UL27 kinase with A269T mutant gene assessed as growth inhibition at day 6 by SEAP yield reduction assay relative to control; assay type: functional, organism-based
[4] = test system: Human betaherpesvirus 5; assay: Ratio of EC50 for Human cytomegalovirus T2867 expressing UL27 kinase with A269T mutant gene to EC50 for Human cytomegalovirus T2211 expressing wild type UL27 gene; assay type: functional
In short: (§2)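 Each strain's maribavir EC50 comes from a 6-day SEAP yield reduction in human embryonic lung fibroblasts at MOI 0.01 to 0.02, fitted from supernatant chemiluminescence over at least 12 replicates on at least four dates. It is expressed relative to the EC50 of baseline strain T2211 assayed simultaneously on the same setup dates.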

[5] = test system: Human betaherpesvirus 5; assay: Ratio of EC50 for Human cytomegalovirus T2890 expressing UL97 kinase with V353A mutant gene to EC50 for Human cytomegalovirus T2211 expressing wild type UL27 gene; assay type: functional; in short: as §2
[6] = test system: Human betaherpesvirus 5; assay: Antiviral activity against 0.01 to 0.02 MOI of Human cytomegalovirus T2266 harboring UL97 deletion of 537 through the end mutant gene assessed as growth inhibition at day 6 by SEAP yield reduction assay relative to control; assay type: functional, organism-based
[7] = test system: Human betaherpesvirus 5; assay: Antiviral activity against 0.01 to 0.02 MOI of Human cytomegalovirus T2899 expressing wild type UL97 kinase with N289D, D298G, N300G, P307L,V310A, D351N, I367V mutant gene assessed as growth inhibition at day 6 by SEAP yield reduction assay relative to control; assay type: functional, organism-based
[8] = test system: Human betaherpesvirus 5; assay: Ratio of EC50 for Human cytomegalovirus T3020 expressing UL27 kinase with E22stop gene to EC50 for Human cytomegalovirus T2211 expressing wild type UL27 gene; assay type: functional; in short: as §2
[9] = test system: Human betaherpesvirus 5; assay: Antiviral activity against 0.01 to 0.02 MOI of Human cytomegalovirus T2898 expressing UL27 kinase with W362stop gene N289D, D298G, N300G, P307L, V310A, D351N, I367V mutant gene assessed as growth inhibition at day 6 by SEAP yield reduction assay relative to control; assay type: functional, organism-based
[10] = test system: Human betaherpesvirus 5; assay: Antiviral activity against Human cytomegalovirus T2899 expressing wild type UL27 kinase with N289D, D298G, N300G, P307L,V310A, D351N, I367V mutant gene by SEAP yield reduction assay; assay type: functional, organism-based; details: Human betaherpesvirus 5, T2899; in short: as §1
[11] = test system: Human betaherpesvirus 5; assay: Ratio of EC50 for Human cytomegalovirus T2899 expressing wild type UL27 kinase with N289D, D298G, N300G, P307L,V310A, D351N, I367V mutant gene to EC50 for Human cytomegalovirus T2211 expressing wild type UL27 gene; assay type: functional; in short: as §2
[12] = test system: Human betaherpesvirus 5; assay: Antiviral activity against Human cytomegalovirus T3037 expressing UL27 kinase with L426F mutant gene by SEAP yield reduction assay; assay type: functional, organism-based; details: Human betaherpesvirus 5, T3037; in short: as §1
[13] = test system: Human betaherpesvirus 5; assay: Antiviral activity against Human cytomegalovirus T2931 expressing UL27 kinase 301 to 311 deletion with frame shift mutation at 311 codon by SEAP yield reduction assay; assay type: functional, organism-based; details: Human betaherpesvirus 5, T2931; in short: as §1
[14] = test system: Human betaherpesvirus 5; assay: Ratio of EC50 for Human cytomegalovirus T2898 expressing UL27 kinase with W362stop gene N289D, D298G, N300G, P307L, V310A, D351N, I367V mutant gene to EC50 for Human cytomegalovirus T2211 expressing wild type UL27 gene; assay type: functional; in short: as §2
[15] = test system: Human betaherpesvirus 5; assay: Ratio of EC50 for Human cytomegalovirus T3019 expressing UL27 kinase with 218delC mutant gene to EC50 for Human cytomegalovirus T2211 expressing wild type UL27 gene; assay type: functional; in short: as §2
[16] = test system: Human betaherpesvirus 5; assay: Ratio of EC50 for Human cytomegalovirus T3037 expressing UL27 kinase with L426F mutant gene to EC50 for Human cytomegalovirus T2211 expressing wild type UL27 gene; assay type: functional; in short: as §2
[17] = test system: Human betaherpesvirus 5; assay: Antiviral activity against 0.01 to 0.02 MOI of Human cytomegalovirus T2931 expressing UL27 kinase 301 to 311 deletion with frame shift mutation at 311 codon assessed as growth inhibition at day 6 by SEAP yield reduction assay relative to control; assay type: functional, organism-based
[18] = test system: Human betaherpesvirus 5; assay: Antiviral activity against Human cytomegalovirus T3020 expressing UL27 kinase with E22stop gene by SEAP yield reduction assay; assay type: functional, organism-based; details: Human betaherpesvirus 5, T3020; in short: as §1
[19] = test system: Human betaherpesvirus 5; assay: Antiviral activity against Human cytomegalovirus T2211 expressing wild type UL27 kinase by SEAP yield reduction assay; assay type: functional, organism-based; details: Human betaherpesvirus 5, T2211; in short: as §1
[20] = test system: Human betaherpesvirus 5; assay: Antiviral activity against Human cytomegalovirus T2767 expressing UL27 kinase with L193Fmutant gene by SEAP yield reduction assay; assay type: functional, organism-based; details: Human betaherpesvirus 5, T2767; in short: as §1
[21] = test system: Human betaherpesvirus 5; assay: Antiviral activity against Human cytomegalovirus T3053 expressing UL27 kinase with V353E mutant gene by SEAP yield reduction assay; assay type: functional, organism-based; details: Human betaherpesvirus 5, T3053; in short: as §1
[22] = test system: Human betaherpesvirus 5; assay: Antiviral activity against Human cytomegalovirus clinical isolate C076 harboring UL97 V353A mutant gene with UL27 del 301 to 311 codon by SEAP yield reduction assay relative to wild type; assay type: functional
[23] = test system: Human betaherpesvirus 5; assay: Antiviral activity against Human cytomegalovirus T3019 expressing UL27 kinase with 218delC mutant gene by SEAP yield reduction assay; assay type: functional, organism-based; details: Human betaherpesvirus 5, T3019; in short: as §1
[24] = test system: Human betaherpesvirus 5; assay: Ratio of EC50 for Human cytomegalovirus T3053 expressing UL27 kinase with V353E mutant gene to EC50 for Human cytomegalovirus T2211 expressing wild type UL27 gene; assay type: functional; in short: as §2
[25] = test system: Human betaherpesvirus 5; assay: Antiviral activity against Human cytomegalovirus T2890 expressing UL97 kinase with V353A mutant gene by SEAP yield reduction assay; assay type: functional, organism-based; details: Human betaherpesvirus 5, T2890; in short: as §1
[26] = test system: Human betaherpesvirus 5; assay: Antiviral activity against Human cytomegalovirus T2898 expressing UL27 kinase with W362stop gene N289D, D298G, N300G, P307L, V310A, D351N, I367V mutant gene by SEAP yield reduction assay; assay type: functional, organism-based; details: Human betaherpesvirus 5, T2898; in short: as §1
[27] = test system: Human betaherpesvirus 5; assay: Antiviral activity against Human cytomegalovirus clinical T2294 harboring UL97 T409M mutant gene with UL27 W153R mutant gene by SEAP yield reduction assay relative to wild type; assay type: functional
[28] = test system: Human betaherpesvirus 5; assay: Antiviral activity against Human cytomegalovirus clinical T2294 harboring UL97 T409 mutant gene with UL27 V353E mutant gene by SEAP yield reduction assay relative to wild type; assay type: functional
[29] = test system: Human betaherpesvirus 5; assay: Antiviral activity against Human cytomegalovirus T2981 expressing UL27 kinase with W153R mutant gene by SEAP yield reduction assay; assay type: functional, organism-based; details: Human betaherpesvirus 5, T2981; in short: as §1
[30] = test system: Human betaherpesvirus 5; assay: Ratio of EC50 for Human cytomegalovirus T2931 expressing UL27 kinase 301 to 311 deletion with frame shift mutation at 311 codon to EC50 for Human cytomegalovirus T2211 expressing wild type UL27 gene; assay type: functional; in short: as §2
[31] = test system: Human betaherpesvirus 5; assay: Ratio of EC50 for Human cytomegalovirus T2767 expressing UL27 kinase with L193Fmutant gene to EC50 for Human cytomegalovirus T2211 expressing wild type UL27 gene; assay type: functional; in short: as §2
[32] = test system: Human betaherpesvirus 5; assay: Ratio of EC50 for Human cytomegalovirus T2981 expressing UL27 kinase with W153R mutant gene to EC50 for Human cytomegalovirus T2211 expressing wild type UL27 gene; assay type: functional; in short: as §2

CC(C)Nc1nc2cc(Cl)c(Cl)cc2n1[C@H]1O[C@@H](CO)[C@H](O)[C@@H]1O [MARIBAVIR]
EC50 [1]: 190 nM | fold change (FC) [2]: 15 | inhibition [3]: Active | Ratio EC50 [4]: 2 | Ratio EC50 [5]: 16 | inhibition [6]: Active | inhibition [7]: Active | Ratio EC50 [8]: 2 | inhibition [9]: Active | EC50 [10]: 84 nM | Ratio EC50 [11]: 0.9 | EC50 [12]: 210 nM | EC50 [13]: 290 nM | Ratio EC50 [14]: 2.2 | Ratio EC50 [15]: 2.5 | Ratio EC50 [16]: 2.2 | inhibition [17]: Active | EC50 [18]: 190 nM | EC50 [19]: 95 nM | EC50 [20]: 240 nM | EC50 [21]: 200 nM | fold change (FC) [22]: 15 | EC50 [23]: 230 nM | Ratio EC50 [24]: 2.1 | EC50 [25]: 1480 nM | EC50 [26]: 210 nM | fold change (FC) [27]: 15 | fold change (FC) [28]: 15 | EC50 [29]: 160 nM | Ratio EC50 [30]: 3.1 | Ratio EC50 [31]: 2.6 | Ratio EC50 [32]: 1.7
